Test results published in ChEMBL document CHEMBL5247578, “Effective synthesis of benzimidazoles-imidazo[1,2-a]pyrazine conjugates: A comparative study of mono-and bis-benzimidazoles for antitumor activity” (Eur J Med Chem, 2019).

Tests used:
RXF 393 = test: Antiproliferative activity against human RXF 393 cells assessed as cell growth at 0.00001 M incubated for 48 hrs by SRB assay relative to control; format: functional; details: read-out: Activity
NCI-H460 = test: Antiproliferative activity against human NCI-H460 cells assessed as cell growth at 0.000001 M incubated for 48 hrs by SRB assay relative to control; format: functional; details: read-out: Activity
SW-620 [1] = test: Antiproliferative activity against human SW620 cells assessed as cell growth inhibition by measuring lethal concentration incubated for 48 hrs by sulforhodamine B assay; format: functional; details: read-out: LC50 (the source's name)
Outline: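 NCI-60 five-dose screen (10^-4 to 10^-8 M, 10-fold dilutions; DMSO stocks). Cells in RPMI 1640 with 5% FBS and 2 mM L-glutamine, preincubated 24 h, then exposed 48 h at 37 °C, 5% CO2. Fixed with cold TCA, stained with 0.4% SRB, absorbance read at 515 nm. Time-zero plates used as reference. LC50 taken from [(Ti-Tz)/Tz]×100 […].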

Malme-3M [2] = test: Antiproliferative activity against human Malme-3M cells assessed as cell growth at 0.00001 M incubated for 48 hrs by SRB assay relative to control; format: functional; details: read-out: Activity
UO-31 = test: Growth inhibition against human UO-31 cells assessed as total growth inhibitory concentration incubated for 48 hrs by sulforhodamine B assay; format: functional
SF-268 = test: Antiproliferative activity against human SF-268 cells assessed as cell growth at 0.0001 M incubated for 48 hrs by SRB assay relative to control; format: functional; details: read-out: Activity
Malme-3M [3] = test: Antiproliferative activity against human Malme-3M cells assessed as cell growth at 0.00000001 M incubated for 48 hrs by SRB assay relative to control; format: functional; details: dose 10 nM, read-out: Activity
EKVX [4] = test: Antiproliferative activity against human EKVX cells assessed as cell growth at 0.000001 M incubated for 48 hrs by SRB assay relative to control; format: functional; details: read-out: Activity
Outline: (§1)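 NCI-60 five-dose screen (10^-4 to 10^-8 M). Cells grown in RPMI 1640 with 5% FBS and 2 mM L-glutamine, plated at 5,000-40,000 cells/well and preincubated 24 h. Drug given from DMSO stock, then 48 h at 37 °C, 5% CO2. For adherent lines, cells fixed with cold TCA, SRB-stained and read at 515 nm. Percent growth taken against time-zero and untreated control.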

TK-10 = test: Growth inhibition against human TK-10 cells incubated for 48 hrs by sulforhodamine B assay; format: functional
NCI-H322M [5] = test: Growth inhibition against human NCI-H322M cells incubated for 48 hrs by sulforhodamine B assay; format: functional
DU-145 = test: Antiproliferative activity against human DU-145 cells assessed as cell growth inhibition by measuring lethal concentration incubated for 48 hrs by sulforhodamine B assay; format: functional; details: read-out: LC50 (the source's name)
SK-MEL-2 = test: Antiproliferative activity against human SK-MEL-2 cells assessed as cell growth at 0.00001 M incubated for 48 hrs by SRB assay relative to control; format: functional; details: read-out: Activity
MDA-MB-435 = test: Antiproliferative activity against human MDA-MB-435 cells assessed as cell growth at 0.00000001 M incubated for 48 hrs by SRB assay relative to control; format: functional; details: dose 10 nM, read-out: Activity
EKVX [6] = test: Antiproliferative activity against human EKVX cells assessed as cell growth at 0.0001 M incubated for 48 hrs by SRB assay relative to control; format: functional; details: read-out: Activity; outline: as §1
ACHN = test: Antiproliferative activity against human ACHN cells assessed as cell growth at 0.00001 M incubated for 48 hrs by SRB assay relative to control; format: functional; details: read-out: Activity
Outline: (§2)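 NCI-60 five-dose screen over 10^-4–10^-8 M (10-fold dilutions). Cells grown in RPMI 1640 with 5% FBS and 2 mM L-glutamine, seeded at 5,000–40,000 cells/well and preincubated 24 h. Drug from DMSO stock, 48 h at 37 °C, 5% CO2. Adherent cells TCA-fixed and stained with 0.4% SRB; A515 read. Percent growth = (Ti−Tz)/(C−Tz)×100, or (Ti−Tz)/Tz×100 when Ti<Tz.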

OVCAR-8 [7] = test: Growth inhibition against human OVCAR-8 cells assessed as total growth inhibitory concentration incubated for 48 hrs by sulforhodamine B assay; format: functional
SN12C = test: Growth inhibition against human SN12C cells incubated for 48 hrs by sulforhodamine B assay; format: functional
786-0 [8] = test: Antiproliferative activity against human 786-0 cells assessed as cell growth at 0.0001 M incubated for 48 hrs by SRB assay relative to control; format: functional; details: read-out: Activity; outline: as §2
HOP-62 [9] = test: Antiproliferative activity against human HOP-62 cells assessed as cell growth at 0.0000001 M incubated for 48 hrs by SRB assay relative to control; format: functional; details: dose 100 nM, read-out: Activity; outline: as §1
T47D = test: Antiproliferative activity against human T47D cells assessed as cell growth at 0.00000001 M incubated for 48 hrs by SRB assay relative to control; format: functional; details: dose 10 nM, read-out: Activity
786-0 [10] = test: Antiproliferative activity against human 786-0 cells assessed as cell growth inhibition by measuring lethal concentration incubated for 48 hrs by sulforhodamine B assay; format: functional; details: read-out: LC50 (the source's name)
NCI-H23 [11] = test: Antiproliferative activity against human NCI-H23 cells assessed as cell growth at 0.00000001 M incubated for 48 hrs by SRB assay relative to control; format: functional; details: dose 10 nM, read-out: Activity
NCI-H226 = test: Growth inhibition against human NCI-H226 cells incubated for 48 hrs by sulforhodamine B assay; format: functional
SNB-19 = test: Antiproliferative activity against human SNB-19 cells assessed as cell growth at 0.00001 M incubated for 48 hrs by SRB assay relative to control; format: functional; details: read-out: Activity
NCI-H322M [12] = test: Antiproliferative activity against human NCI-H322M cells assessed as cell growth at 0.00001 M incubated for 48 hrs by SRB assay relative to control; format: functional; details: read-out: Activity
HCT-116 [13] = test: Antiproliferative activity against human HCT-116 cells assessed as cell growth at 0.0001 M incubated for 48 hrs by SRB assay relative to control; format: functional; details: read-out: Activity; outline: as §1
SW-620 [14] = test: Antiproliferative activity against human SW620 cells assessed as cell growth at 0.0001 M incubated for 48 hrs by SRB assay relative to control; format: functional; details: read-out: Activity
A498 = test: Antiproliferative activity against human A498 cells assessed as cell growth inhibition by measuring lethal concentration incubated for 48 hrs by sulforhodamine B assay; format: functional; details: read-out: LC50 (the source's name)
Calf thymus DNA = test: Displacement of ethidium bromide from calf thymus DNA assessed as quenching constant upto 85 uM by fluorescence based spectroscopic analysis; format: nucleic-acid assay; details: Bos taurus
HCT-116 [15] = test: Growth inhibition against human HCT-116 cells incubated for 48 hrs by sulforhodamine B assay; format: functional
NCI-H23 [16] = test: Growth inhibition against human NCI-H23 cells incubated for 48 hrs by sulforhodamine B assay; format: functional
MCF7 = test: Growth inhibition against human MCF7 cells assessed as total growth inhibitory concentration incubated for 48 hrs by sulforhodamine B assay; format: functional
OVCAR-8 [17] = test: Antiproliferative activity against human OVCAR-8 cells assessed as cell growth at 0.0001 M incubated for 48 hrs by SRB assay relative to control; format: functional; details: read-out: Activity
HOP-62 [18] = test: Antiproliferative activity against human HOP-62 cells assessed as cell growth at 0.00001 M incubated for 48 hrs by SRB assay relative to control; format: functional; details: read-out: Activity; outline: as §1

Row | SMILES | growth at 10 µM (RXF 393) | growth at 1 µM (NCI-H460) | CC50 (SW-620 [1]) | growth at 10 µM (Malme-3M [2]) | TGI (UO-31) | growth at 100 µM (SF-268) | growth at 0.01 µM (Malme-3M [3]) | growth at 1 µM (EKVX [4]) | GI50 (TK-10) | GI50 (NCI-H322M [5]) | CC50 (DU-145) | growth at 10 µM (SK-MEL-2) | growth at 0.01 µM (MDA-MB-435) | growth at 100 µM (EKVX [6]) | growth at 10 µM (ACHN) | TGI (OVCAR-8 [7]) | GI50 (SN12C) | growth at 100 µM (786-0 [8]) | growth at 0.1 µM (HOP-62 [9]) | growth at 0.01 µM (T47D) | other results
1 | COc1ccc(-c2cn3ccnc3c(-c3ccc4ncn(C5CCCCC5)c4c3)n2)cc1 | -2% | 35% | > 100 µM | 51% | > 100 µM | 29% | 100% | 73% | 2.99 µM | > 100 µM | > 100 µM | 21% | 92% | 26% | 13% | > 100 µM | 2110 nM | 2% | 93% | 85% | CC50 (786-0 [10]): > 100 µM; growth at 0.01 µM (NCI-H23 [11]): 97%; GI50 (NCI-H226): 2970 nM; growth at 10 µM (SNB-19): 22%; growth at 10 µM (NCI-H322M [12]): 53%; growth at 100 µM (HCT-116 [13]): -29%; growth at 100 µM (SW-620 [14]): 19%; CC50 (A498): > 100 µM; Kq (Calf thymus DNA): 0.82 10^12/M/s; GI50 (HCT-116 [15]): 399 nM; GI50 (NCI-H23 [16]): 2110 nM; TGI (MCF7): > 100 µM; growth at 100 µM (OVCAR-8 [17]): 8%; growth at 10 µM (HOP-62 [18]): -1%
2 | c1ccc(Cn2cnc3ccc(-c4nc(-c5ccc6c(c5)ncn6C5CCCCC5)cn5ccnc45)cc32)cc1 | -79% | 96% | > 100 µM | -10% | 4.55 µM | 5% | 92% | 76% | 3.52 µM | 3.05 µM | > 100 µM | -41% | 91% | 14% | 11% | 6.54 µM | 2270 nM | 4% | 86% | 86% | CC50 (786-0 [10]): > 100 µM; growth at 0.01 µM (NCI-H23 [11]): 94%; GI50 (NCI-H226): 2930 nM; growth at 10 µM (SNB-19): 28%; growth at 10 µM (NCI-H322M [12]): 8%; growth at 100 µM (HCT-116 [13]): -33%; growth at 100 µM (SW-620 [14]): 7%; CC50 (A498): 6.85 µM; Kq (Calf thymus DNA): 0.74 10^12/M/s; GI50 (HCT-116 [15]): 1070 nM; GI50 (NCI-H23 [16]): 1880 nM; TGI (MCF7): > 100 µM; growth at 100 µM (OVCAR-8 [17]): -2%; growth at 10 µM (HOP-62 [18]): -15%
